MrgX1 antag: antagonists of human MrgX1 receptor. B-score at 10 µM. Q96LB2. 310,000 compounds, 1.3% hits. MRGX1-HEK293 calcium flux, Fluo-4, BAM8-22 antagonism; hits give low values. AID 588676;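 active = calcium-response B-score plate-corrected more than 3 library SD below zero, starting fluorescence within 5 deviations, no agonist response on first addition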;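 note: peak minus trough fluorescence over baseline after final BAM8-22 challenge near maximal dose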
Target sequence (Q96LB2 whole entry, looked up): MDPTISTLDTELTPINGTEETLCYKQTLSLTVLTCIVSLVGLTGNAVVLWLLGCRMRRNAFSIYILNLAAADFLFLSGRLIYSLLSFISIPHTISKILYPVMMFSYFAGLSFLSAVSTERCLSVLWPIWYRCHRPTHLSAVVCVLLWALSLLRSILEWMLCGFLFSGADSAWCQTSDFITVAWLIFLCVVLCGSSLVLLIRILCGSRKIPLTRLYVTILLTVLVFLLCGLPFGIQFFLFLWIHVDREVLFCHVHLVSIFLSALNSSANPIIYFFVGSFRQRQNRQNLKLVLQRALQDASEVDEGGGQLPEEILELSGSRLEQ
MrgX1 allo act: allosterically activates human MrgX1 receptor signaling; Q96LB2; MrgX1-HEK293, Fluo-4 calcium flux, FDSS; hits give high values; B-score at 10 µM; 310,000 compounds, 0.63% hits; AID 588675;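 active = plate-corrected calcium response at least 3 library SD above typical, normal starting fluorescence, not activating the receptor alone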;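 note: compound read alongside a low EC10 to EC30 dose of BAM8-22 agonist; peak minus trough fluorescence over baseline measured at the second addition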
MrgX1 agonist: human MrgX1 receptor agonism, primary screen; MrgX1-HEK293 cells, Fluo-4 calcium fluorescence, agonist mode; hits give high values; B-score at 10 µM; Q96LB2; 310,000 compounds, 0.44% hits;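 active = calcium response B-score plate-corrected fluorescence ratio at least 3 library SD, with starting fluorescence B-score inside 5 SD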
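Material: MrgX1-expressing HEK293 cells; input: 15,000 cells per well; doses: test compound given as first of three sequential additions; schedule: overnight plating before 1 h dye loading; technique: Fluo-4 NW calcium-flux fluorescence, kinetic read; evaluation: baseline-normalised fluorescence change ratio, B-scored; control set: plate-wise positive and negative controls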
RGS4 inh: human RGS4 inhibition. B-score at 10 µM. HEK293 M3R/RGS4 inducible, Fluo-4 calcium flux; hits give high values; triggered by carbachol at its EC20. 310,000 compounds, 0.45% hits. P49798. AID 463165;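 active = B-score, a plate-corrected calcium signal, over three deviations above library mean, with baseline fluorescence within five deviations of library mean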;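 note: RGS4 expression induced by doxycycline in cells with stable M3 receptor; B-score is computed from the integrated fluorescence ratio over baseline after carbachol; higher B-score means a larger calcium signal and so more RGS4 inhibition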
Target sequence (P49798 whole entry, looked up): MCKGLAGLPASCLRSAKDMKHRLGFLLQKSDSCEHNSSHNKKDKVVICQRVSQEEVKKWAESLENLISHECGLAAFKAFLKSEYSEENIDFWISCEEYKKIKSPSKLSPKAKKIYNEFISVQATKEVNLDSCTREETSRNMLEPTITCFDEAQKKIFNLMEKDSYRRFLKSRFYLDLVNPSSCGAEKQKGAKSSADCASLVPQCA
RGS4 pot: potentiators or activators of RGS4. 310,000 compounds, 0.92% hits. B-score at 10 µM. HEK293 M3R/inducible RGS4, carbachol calcium flux Fluo4; hits give low values. AID 463111;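 active = B-score of the integrated calcium signal more than 4 SD below the library mean, with starting fluorescence not abnormally high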;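 note: negative B-score means reduced calcium response which marks RGS4 activation or potentiation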
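Detection: kinetic calcium fluorescence imaging with Fluo4-AM dye, 2 µM / Material: HEK293 cells with stable M3R and inducible RGS4 / Schedule: recording 10 s baseline at 1 Hz, 100 s post-agonist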
RGS4 activ val: RGS4 activation, validation assay | shares compounds with RGS4 pot | HEK293 M3R/RGS4 inducible, carbachol calcium flux Fluo4 | inhibition, % at 10 µM | 1,100 compounds, 89% hits | AID 602282;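 active = inhibition above 3 SD of the buffer control wells, cut at about 41% in these data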;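 note: signal is the integrated peak-minus-minimum Fluo4 fluorescence over baseline ratio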
M3R Ca counter: counter-screen for RGS4 activators: effect in non-induced cells; shares compounds with RGS4 pot; HEK293 M3R non-induced RGS4, Fluo4 calcium flux; after carbachol challenge at its EC90; inhibition, % at 10 µM; 1,100 compounds, 82% hits; AID 602283;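 active = inhibition exceeding 3 SD of buffer-only control wells, cut at about 26% in these data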;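 note: percent drop in integrated peak-minus-baseline over baseline Fluo4 ratio after carbachol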
* marks the source's active call; other numbers are inactive results; i = inactive; . = no result shown. Compounds with a hit are over-represented: about 3.5% of the library has one in this group of screens.

SMILES	MrgX1 antag	MrgX1 allo act	MrgX1 agonist	RGS4 inh	RGS4 pot	RGS4 activ val	M3R Ca counter
CCCC(=O)NC(=S)Nc1cccc(Cl)c1N1CCCCC1	i	i	i	i	-8.9*	94*	64*
CN(C)CCCNC(=O)c1ccc(-c2nc(-c3ccc(Cl)cc3)cs2)cc1	i	i	i	i	-8.2*	96*	98*
C=CCN(C(=O)c1csnn1)C(C(=O)NCc1ccc(F)cc1)c1ccccc1F (stereo unspecified)	i	i	i	i	i	.	.
Cc1cccc(S(=O)(=O)Nc2nc3ccccc3nc2NCc2ccc3c(c2)OCO3)c1	i	i	i	i	i	.	.
CCCOc1ccc(/C=C2/C(=O)ON=C2C)cc1Cl	i	i	i	i	i	.	.
O=C1c2oc3ccccc3c(=O)c2C(c2cccc(O)c2)N1CCCN1CCOCC1 (stereo unspecified)	i	i	i	i	-8.9*	85*	37*
O=C(Cn1nc(C(=O)O)c2ccccc2c1=O)NC12CC3CC(CC(C3)C1)C2	i	i	i	i	i	.	.
O=C(O)c1cc(Cl)c2c(c1)OCO2	i	i	i	i	i	.	.
Cc1ccc(Cl)cc1NC1=NC(=S)N(C(C)C)C12CCCCC2	i	i	i	i	-8.3*	80*	41*
O=C1CC(N2CCN(c3ccccc3)CC2)C(=O)N1c1cccc(Br)c1 (stereo unspecified)	i	i	i	i	i	.	.
CC(C)C1Oc2ccccc2C(=O)N(CC(=O)c2ccc3c(c2)OCCO3)C1=O (stereo unspecified)	i	i	i	i	-7.8*	0	0
COc1ccc(N(CC(=O)NCCSc2ccc(C)cc2)S(=O)(=O)c2ccccc2)c(OC)c1	i	i	i	i	-12*	73*	0
Cc1c(C(=O)N(C)C2CCCCC2)sc2ncnc(N3CCN(c4ccccc4)CC3)c12	i	i	i	i	-9.7*	0	28*
COc1ccc(-c2cc(C(=O)N3CCN(c4ccccc4F)CC3)c3ccccc3n2)c(OC)c1	i	i	i	i	-8.4*	56*	0
Cc1sc2cc3c(c(C(=O)c4ccccc4)[n+]2c1C)-c1cccc2cccc-3c12	i	i	i	i	-14*	92*	91*
CNC(=S)NNC(=O)c1cccn(Cc2cccc(C(F)(F)F)c2)c1=O	i	i	i	i	i	.	.
O=C(Nc1ccc2c(c1)CCC2)C1CCN(c2c3c(nc4ncnn24)CCC3)CC1	i	i	i	i	i	.	.
CCn1ncc(CN2CCCC(C(=O)c3cccc(OC(C)C)c3)C2)c1C (stereo unspecified)	i	i	i	i	-10*	84*	38*
CC(=O)OCC1=C(C(=O)O)N2C(=O)C(NC(=O)c3ccc(F)cc3)C2SC1 (stereo unspecified)	i	i	i	i	i	.	.
CC1=NNC(=O)/C1=C\c1cn(-c2ccccc2)nc1-c1ccccc1	i	i	i	i	-11*	70*	34*
CCN1CCN(c2nc(-c3ccccc3)c3ccccc3n2)CC1	i	i	i	i	-8.6*	82*	40*
COC(=O)c1ccc(CN2CCC(Oc3ccc(C(=O)N4CCCCC4)cc3)CC2)cc1	i	i	i	i	-9.9*	92*	80*
CC(=O)c1ccc(NC(=S)N(CCCN(C)C)Cc2ccccc2)cc1	i	i	i	i	i	.	.
O=C(COC(=O)c1cc([N+](=O)[O-])ccc1N1CCOCC1)Nc1c(Cl)cccc1C(F)(F)F	i	i	i	i	i	.	.
COc1ccc(S(=O)(=O)n2cccc2)c(OC)c1	i	i	i	i	i	.	.
SMILES	MrgX1 antag	MrgX1 allo act	MrgX1 agonist	RGS4 inh	RGS4 pot	RGS4 activ val	M3R Ca counter
COc1ccc(NC(=O)CN(C)C(=O)c2cc(-c3ccccc3)nc3ccccc23)cc1	i	i	i	i	-8.4*	48*	0
O=C(NC1CCCCC1)N1CCSC1=Nc1ccccc1	i	i	i	i	-8.2*	80*	43*
CCOC(=O)C1CCN(C(=O)COC(=O)c2ccc(=O)n(Cc3ccccc3)n2)CC1	i	i	i	i	i	.	.
COc1ccc2[nH]c3c(c2c1)CCNC3(C)CCc1ccc(Cl)nc1 (stereo unspecified)	i	i	i	i	i	.	.
CC(C)Cn1c2c(c(O)c(C(=O)Nc3nccs3)c1=O)CCCC2	i	i	i	i	-7.7*	74*	41*
CCCc1cc(=O)[nH]c(SCC(=O)NCCC2=CCCCC2)n1	i	i	i	i	i	.	.
Cc1nn(CC(=O)NCc2ccccc2Cl)c(C)c1[N+](=O)[O-]	i	i	i	i	i	.	.
CC1(C(O)(C#CC[N+]2(C)CCCCC2)c2ccccc2)CCCC1 (stereo unspecified)	i	i	i	i	-15*	92*	95*
C=CCOC(=O)C1=C(C)NC(SCC)=C(C#N)C1c1ccc(Cl)cc1 (stereo unspecified)	i	i	i	i	-7.6*	93*	84*
O=C(Nc1ccc(-c2cccc(F)c2)cc1)C1CCCN(Cc2ccccn2)C1 (stereo unspecified)	i	i	i	i	-8.1*	50*	29*
Cc1ccc(N/N=C(/Sc2nnnn2-c2ccccc2)C(=O)c2ccccc2)cc1	i	i	i	i	-16*	0	0
Cc1nc2ccc(Br)cc2c2c1CC(CBr)O2 (stereo unspecified)	i	i	i	i	-8.1*	64*	84*
COCCOC(=O)c1c(C)oc2ccc(OC(=O)c3c(OC)cccc3OC)cc12	i	i	i	i	-7.7*	93*	57*
COCCN1C(=O)c2cc(C(=O)Nc3ccc(OC)c(OC)c3)ccc2C1Nc1ccc(OC)c(OC)c1 (stereo unspecified)	i	i	i	i	i	.	.
CN(CC/C=C1/c2ccccc2CSc2ccccc21)CCCO	i	i	i	i	-9.5*	91*	65*
CCOCCn1c(=O)c2c(nc3n2CC(C)CN3CCc2ccccc2)n(C)c1=O (stereo unspecified)	i	i	i	i	i	.	.
Cn1c(=O)c(C(=O)NCCCc2ccccc2)c(O)c2ccccc21	i	i	i	i	i	.	.
Cc1oc(S(=O)(=O)N(C)C)cc1C(=O)Nc1ccc(Cl)cc1	i	i	i	i	i	.	.
Cc1ccc(S(=O)(=O)n2c(N)nc3ccccc32)cc1	i	i	i	i	-7.8*	92*	96*
COc1cccc([C@@H]2CC=C(C(=O)O)[C@H](c3ccc(Cl)cc3)N2S(=O)(=O)c2ccc(C)cc2)c1	i	i	i	.	.	.	.
O=C(c1ccccc1)c1ccc(OCCn2cnc3ccccc3c2=O)cc1	i	i	i	i	i	.	.
